The text below walks through data of ChEMBL document CHEMBL1149072, “Cytotoxic constituents of Baccharis gaudichaudiana” (1994).

Converted amounts (≈) assume the structure as drawn.

Assay type in all cases: functional
The nature of test [1]: Cytotoxicity against human KBV1 cells. The settings on record: KB-V1, read-out: ED50 (the source's name). In short, it runs like this:
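The KB-V1 line is multidrug resistant. It was derived from KB cells by extended exposure to sublethal vinblastine. It was tested in 96-well microtiter plates by a previously described method, with ED50 in µg/ml as the read-out.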

The subject of test [2] is Col2. Kind of test: Cytotoxicity against human Col2 cells. The note with it: read-out: ED50 (the source's name). In short, it runs like this: (§1)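 These human cancer cell lines were established from primary tumors at the authors' institution. Cytotoxicity was assessed in 96-well microtiter plates by a previously described protocol and expressed as ED50 in µg/ml.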
The test system of test [3] is P388. Kind of test: Cytotoxicity against mouse P388 cells. The settings on record: read-out: ED50 (the source's name). In short, it runs like this:
(§2)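 The cell lines came from ATCC. Cytotoxicity was run in 96-well microtiter plates by a previously described method and reported as ED50 in µg/ml.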

The subject of test [4] is KB. Kind of test: Cytotoxicity against human KB cells. The note with it: read-out: ED50 (the source's name). In outline:
as §2

The nature of test [5]: Cytotoxicity against human BC1 cells. The note with it: read-out: ED50 (the source's name). In short, it runs like this:
as §1

Test [6] relates to Lu1. Kind of test: Cytotoxicity against human Lu1 cells. The note with it: read-out: ED50 (the source's name). In outline: as §1
The test system of test [7] is HT-1080. Kind of test: Cytotoxicity against human HT1080 cells. The note with it: read-out: ED50 (the source's name). In short, it runs like this: as §2
In test [8] the test system is SK-MEL-2. Kind of test: Cytotoxicity against human SK-MEL-2 cells. The settings on record: read-out: ED50 (the source's name).

As for `C=C1CC[C@@H]2[C@H]([C@H]3[C@H]1CC[C@]3(C)O)C2(C)C` [SPATHULENOL], the EC50 in test [1], in test [2], in test [3], in test [4], in test [5] and in test [6] was > 20 µg/mL throughout. Further, the EC50 in test [7] is > 20 µg/mL; in test [8], 6.3 µg/mL (≈ 28.6 µM).

For `O=c1cc(-c2ccc(O)cc2)oc2cc(O)cc(O)c12` [APIGENIN], the EC50 in test [1] is 16.8 µg/mL (≈ 62.2 µM); in test [2], 19.3 µg/mL (≈ 71.4 µM); in test [3], 12.2 µg/mL (≈ 45.1 µM); in test [4], > 20 µg/mL; in test [5], > 20 µg/mL; in test [6], 14 µg/mL (≈ 51.8 µM). Also, the EC50 in test [7] is 12.2 µg/mL (≈ 45.1 µM); in test [8], 13.6 µg/mL (≈ 50.3 µM).

`COc1c(O)cc2oc(-c3ccc(O)cc3)cc(=O)c2c1O` [HISPIDULIN]: the EC50 in test [1] is 2.8 µg/mL (≈ 9.33 µM); in test [2], > 20 µg/mL; in test [3], 0.8 µg/mL (≈ 2.66 µM); in test [4], 5.6 µg/mL (≈ 18.7 µM); in test [5] it was 19 µg/mL (≈ 63.3 µM); in test [6], 17.6 µg/mL (≈ 58.6 µM). Also, the results for the EC50 in test [7] and in test [8] were 5.2 µg/mL (≈ 17.3 µM) and 11.5 µg/mL (≈ 38.3 µM), respectively.

Take `C[C@@H]1CC[C@@]23COC(=O)[C@H]2C[C@@H](O)C=C3[C@@]1(C)CCc1ccoc1` [GUADICHAUDONE]: the EC50 is > 20 µg/mL in test [1]; > 20 µg/mL in test [2]; 11.7 µg/mL (≈ 35.4 µM) in test [3]; > 20 µg/mL in test [4]; > 20 µg/mL in test [5]; > 20 µg/mL in test [6]. Besides, the EC50 in test [7] and in test [8] was > 20 µg/mL in each case.

Regarding `C[C@H]1CC=C2C(CO)(CO)CCC[C@]2(C)C1CC[C@@H](CCO)COC(=O)/C=C/c1ccc(O)cc1` (stereo partly drawn) [GUADICHAUDOL C], the EC50 in test [1] is 4.7 µg/mL (≈ 9.66 µM); in test [2] it was 19.3 µg/mL (≈ 39.7 µM); in test [3] it was 2.4 µg/mL (≈ 4.93 µM); in test [4] it was > 20 µg/mL; in test [5] it was 19 µg/mL (≈ 39 µM); in test [6], 13.1 µg/mL (≈ 26.9 µM). Further, the EC50 is 12.4 µg/mL (≈ 25.5 µM) in test [7] and 11.2 µg/mL (≈ 23 µM) in test [8].

In the case of `CC(=O)O[C@@H]1C=C2C(=O)OC[C@]23CC[C@@H](C)[C@](C)(CCC2=CC(=O)OC2)C3C1` (stereo partly drawn) [ARTICULIN ACETATE], the EC50 was > 20 µg/mL in test [1]; > 20 µg/mL in test [2]; 1.7 µg/mL in test [3]; > 20 µg/mL in test [4]; > 20 µg/mL in test [5]; > 20 µg/mL in test [6]. In addition, the EC50 in test [7] and in test [8] was > 20 µg/mL throughout.
